This is an account of results in publication PMC3044235 (Analytical and Bioanalytical Chemistry, 2010).

The format of data set [1] is in vivo, human. The following applies: for approximate average daily output in urine: assuming the mean 24-h urine volume is 1.4 L; for percentage excreted in urine within 24 h of the administered dose: within 24 h after ingestion of the tablets; for AUC(0-inf) / AUC(0-t) / Tmax / half-life: human, urine, po. The method in brief: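 Healthy volunteers (21–48 y) took oral flavonoid/isoflavone tablets. Processing: acetonitrile/methanol precipitation, centrifugation, β-glucuronidase/sulfatase (H. pomatia) hydrolysis at pH 4.66 for 18 h at 37 °C, then SPE. Reversed-phase UHPLC used a 0.05% TFA/acetonitrile gradient, UV 254/280 nm, and blank-urine calibration. Kel came from terminal-slope regression; t1/2 = 0.693/Kel.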

The format of data set [2] is in vivo, human. The following applies: healthy volunteers, diet rich in fruits, vegetables, tea, and wine. The method in brief: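 Volunteers on a flavonoid-rich diet also took oral flavonoid/isoflavone tablets; urine was sampled 5 h post-dose. Urine was deproteinised with acetonitrile/methanol, hydrolysed with β-glucuronidase/sulfatase (H. pomatia, pH 4.66, 18 h, 37 °C), cleaned by SPE and run on reversed-phase UHPLC (0.05% TFA/acetonitrile gradient, 25 °C, UV 254 and 280 nm). Amounts came from calibration curves in blank urine; identities were confirmed by HPLC–ESI-MS–MS.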

Where [3] appears, read: human urine, oral pharmaceutical preparations, n = 6, mean±S.D.

“And” between values parts separate entries of the source, which are not always exact repeats. Identical values can stand only once.

Take `COc1cc2c(=O)c(-c3ccc(O)cc3)coc2cc1O[C@@H]1O[C@H](CO)[C@@H](O)[C@H](O)[C@H]1O` [GLY, glycitin]: in data set [1], the “approximate average daily output in urine” value is about 1.73 mg and the “percentage excreted in urine within 24 h of the administered dose” value (shortened to “percentage excreted in urine within 24 h”) came out at 30%. Moreover, the “T max, time to reach peak concentration” value in data set [1] (human urine, oral pharmaceutical preparations, n = 6) amounted to 5 h. Further, in data set [1] (setting [3]), the “AUC(0–t), area under the urine concentration–time curve” value was determined as 86628.8 ± 1769.0 µg·h/mL; the “AUC(0–∞), area under the urine concentration–time curve” value is 86678.1 ± 1766.7 µg·h/mL; the “C max, peak concentration in urine” value was 5482.33 ± 10.78 ng/mL and 5482.3 ± 10.8 ng/mL.

On to `Oc1cc(O)c2c(c1)OC(c1ccc(O)c(O)c1)C(O)C2` (racemic) [(±)-CA, (±)-catechin], for which, in data set [2], the “mean concentration in urine” value was 5427.34 ng/mL.

For `C[C@@H]1O[C@@H](Oc2c(-c3ccc(O)c(O)c3)oc3cc(O)cc(O)c3c2=O)[C@H](O)[C@H](O)[C@H]1O` [QUR, quercitrin], the “mean concentration in urine” value in data set [2] amounted to 73.57 ng/mL.

What is called AUC(0-inf) is total exposure, with the tail of the curve extrapolated. As a reminder, the AUC(0-t) is exposure summed from dosing to a finite time, without extrapolation to infinity. Low readings indicate less exposure, high ones more exposure. The Tmax is the time at which the peak concentration occurs. What is called half-life is the time needed for the level to fall by half in the phase considered. Low readings indicate fast loss, high ones slow loss. On to `C[C@@H]1O[C@@H](OC[C@H]2O[C@@H](Oc3c(-c4ccc(O)c(O)c4)oc4cc(O)cc(O)c4c3=O)[C@H](O)[C@@H](O)[C@@H]2O)[C@H](O)[C@H](O)[C@H]1O` [RUT, rutin], for which, in data set [1], the “approximate average daily output in urine” value is about 0.19 mg, the AUC(0-inf) was determined as 12820 ± 78.9 µg·h/mL, the AUC(0-t) came out at 12810 ± 77.3 µg·h/mL and the Tmax was found to be 8 h. Further, in data set [1], the half-life is 3.98 ± 0.53 h and the “percentage excreted in urine within 24 h” value is reported as 1%. The “C max, peak concentration in urine” value in data set [1] (setting [3]) was 780.2 ± 10.39 ng/mL.

Regarding `Oc1cc(O)c2c(c1)O[C@H](c1ccc(O)c(O)c1)[C@H](O)C2` [(−)-EC, (−)-epicatechin], in data set [2], the “mean concentration in urine” value was found to be 2724.26 ng/mL.

Turning to `O=c1c(-c2ccc(O)cc2)coc2cc(O)ccc12` [DA, daidzein], in data set [1], the “approximate average daily output in urine” value is given as about 0.14 mg, the AUC(0-inf) turned out to be 7730 ± 414 µg·h/mL, the AUC(0-t) is 7710 ± 410 µg·h/mL and the Tmax came out at 7 h. In data set [1], the half-life was 4.43 ± 0.86 h and the “percentage excreted in urine within 24 h” value turned out to be 17%. Moreover, in data set [1] (setting [3]), the “C max, peak concentration in urine” value was found to be 228.0 ± 5.34 ng/mL.

As for `COc1ccc([C@@H]2CC(=O)c3c(O)cc(O)cc3O2)cc1O` [HST, hesperetin], in data set [2], the “mean concentration in urine” value was “detected in urine, but not quantified”.
